We go through 35 molecules from ChEMBL document CHEMBL1156793, “Identification, synthesis, and pharmacological evaluation of tetrahydroindazole based ligands as novel antituberculosis agents” (J Med Chem, 2010).

Each structure is given as a SMILES string. pIC50: −log10 of the molar value. Converted amounts (≈) assume the structure as drawn.

Data set [1] relates to Mycobacterium tuberculosis. Description: Antimycobacterial activity against Mycobacterium tuberculosis H37Rv after 16 to 24 hrs by microplate alamar blue assay. It counts as functional. An outline of the steps: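 M. tuberculosis H37Rv (ATCC 27294), 1 × 10^5 cfu/mL inoculum, in 7H12 medium with two-fold compound dilutions at 128 to 0.5 μM final (12.8 mM DMSO stocks). Incubated aerobically at 37 °C for 7 days, then Tween 80 plus Alamar blue added for 16-24 h. Fluorescence read at ex 530/em 590 nm. MIC = lowest concentration giving ≥90% reduction versus bacteria-only controls; average of two measurements.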

A short description of data set [2]: Selectivity index, ratio of IC50 for african green monkey Vero cells to MIC for Mycobacterium tuberculosis H37Rv ATCC 27294. It counts as functional. A digest of the protocol:
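The ratio takes the Vero (CCL-81) IC50 as numerator. Cells were exposed to geometric 3-fold dilutions (12.8 mM DMSO stocks, final DMSO ≤1% v/v) in MEM with 10% FBS, 25 mM HEPES and 2 mM glutamine, in duplicate. Culture was 72 h at 37 °C, 5% CO2. Viability was read by CellTiter 96 aqueous absorbance at 490 nm, and IC50 came from curve fitting. The denominator is the H37Rv MABA MIC.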

Another data set has as its system Vero. Briefly: Cytotoxicity against african green monkey Vero cells after 72 hrs. It counts as cell-based. Conditions: Chlorocebus sabaeus. A digest of the protocol: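 Vero cells (CCL-81), 5 × 10^5 log-phase cells per well, exposed to geometric 3-fold dilutions in MEM with 10% FBS, 25 mM HEPES, 0.2% NaHCO3, 2 mM glutamine. DMSO ≤1% v/v final. Tested in duplicate at 37 °C, 5% CO2. Viability read after 72 h by CellTiter 96 aqueous (MTS) absorbance at 490 nm. IC50 from curve fitting.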

Data set [3] is described as follows: Metabolic stability in mouse liver microsomes assessed as intrinsic clearance. Type of data set: ADME, Microsome. An outline of the steps: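 Intrinsic clearance scaled up from the in vitro half-life in mouse liver microsomes. Microsomes at 0.5 mg/mL, compound at 1 μM, 1.0 mM NADPH, pH 7.4 phosphate buffer, 37 °C, in triplicate. Parent depletion followed over 30 min by LC-MS-MS.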
On the technique in general: Microsomes from liver hold many membrane-bound enzymes, among them those of drug oxidation.

The nature of data set [4]: Cmax in BALB/c mouse at 50 mg/kg, po. Type of data set: ADME, organism-based. Further details: dose 50 mg/kg, route oral. Conditions: in vivo. A digest of the protocol:
(§1)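 Female BALB/c mice (20-22 g), groups of 12, single oral 50 mg/kg dose formulated in 5% NMP/95% PEG400. Retro-orbital blood sampled at 0, 0.5, 1, 2, 4, 8 and 24 h postdose. Plasma obtained by centrifugation, precipitated with three volumes acetonitrile containing internal standard. Parent quantified by LC-MS-MS. AUC over 0–24 h.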

Data set [5] can be described thus: Tmax in BALB/c mouse at 50 mg/kg, po. Type of data set: ADME, organism-based. Further details: dose 50 mg/kg, route oral. As to conditions: in vivo. A digest of the protocol: as §1
A short description of data set [6]: AUC in BALB/c mouse at 50 mg/kg, po. It counts as ADME, organism-based. Further details: dose 50 mg/kg, route oral. Conditions: plasma. A digest of the protocol: as §1
A short description of data set [7]: Metabolic stability in mouse liver microsomes assessed as hepatic clearance. Type of data set: ADME, Microsome. An outline of the steps:
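Hepatic plasma clearance predicted from microsomal intrinsic clearance with the nonrestricted well-stirred liver model. Assumes protein binding is similar in blood and microsomes. Microsomal depletion run at 1 μM compound, 0.5 mg/mL mouse microsomes, 1.0 mM NADPH, 37 °C, in triplicate, measured by LC-MS-MS.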

The nature of data set [8]: Metabolic stability in mouse liver microsomes assessed as half life. It counts as ADME, Microsome. An outline of the steps:
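Mixture prewarmed 5 min, then started with 1.0 mM NADPH. Quenched with acetonitrile plus internal standard at 0, 5, 10, 15, 20 and 30 min. Parent measured by LC-MS-MS. No-NADPH controls.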

For `Cc1nonc1C(=O)NC1CCCc2c1cnn2-c1ccc(NC(=O)C(F)(F)F)cc1` (stereo not given), it took 128 µM (≈ 55.4 µg/mL) to inhibit growth in [1] (MIC).

On to `Cc1cc(C)cc(-n2ncc3c2CCCC3NC(=O)c2ccc3c(c2)no[n+]3[O-])c1` (stereo not given), for which, in [1], 1.9 µM (≈ 0.767 µg/mL) was the least that counted as inhibitory (MIC).

Take `CC(C)(C)c1ccc(-n2ncc3c2CCCC3NC(=O)c2ccc3c(c2)no[n+]3[O-])cc1` (stereo not given): the “Ratio IC50” value in data set [2] is 29. For the same molecule, in data set [1], the minimal inhibitory concentration (MIC) (in general, the smallest concentration in the dilution series that meets the test's criterion for growth inhibition) came to 1 µM (≈ 0.431 µg/mL). Moreover, in the data set on Vero, the pIC50 (as a rule, −log10 of the IC50, conventionally taken in molar units) was 4.54.

In data set [1], `Cc1nonc1C(=O)NC1CCCc2c1cnn2-c1ccccc1C(F)(F)F` (stereo not given) gave an MIC above 128 µM.

Take `Cc1nonc1C(=O)NC1CCCc2c1cnn2-c1ccc([N+](=O)[O-])cc1` (stereo not given): in data set [1], the MIC was above 128 µM.

Regarding `Cc1nonc1C(=O)NC1CCCc2c1cnn2-c1ccc(NC(=O)C(C)(C)C)cc1` (stereo not given), the MIC in data set [1] is 110 µM (≈ 46.5 µg/mL).

Molecule `COC(=O)c1ccc(C(=O)NC2CCCc3c2cnn3-c2ccc(C(C)(C)C)cc2)nc1` (stereo not given) yielded an MIC in data set [1] of 7.3 µM (≈ 3.16 µg/mL).

Turning to `Cc1nonc1C(=O)NC1CCCc2c1cnn2-c1ccc(C(C)(C)C)cc1` (stereo not given), in data set [3], the CLint scaled (commonly the rate of metabolic loss divided by the concentration) was 200 mL/min/kg. Further, the “Ratio IC50” value in data set [2] is recorded as above 75.3. For the same molecule, the highest level in [4] (Cmax) was 1.5 µM. For the same molecule, the Tmax (as a rule, the time at which the peak concentration occurs) in [5] is 30 min. Besides, in data set [6], the AUC (in general, the area under the concentration-time curve, a measure of exposure) is 3.6 µM·h. Moreover, in [7], the CLhep predicted was 34 mL/min/kg. Moreover, the minimal inhibitory concentration (MIC) in [1] came to 1.7 µM (≈ 0.645 µg/mL). Besides, the half-life (commonly the time in which the quantity being followed falls by half) in data set [8] was determined as 27 min. Further, the pIC50 in the data set with Vero was below 3.89.

For the molecule `COc1ccc(-n2ncc3c2CCCC3NC(=O)c2nonc2C)cc1` (stereo not given), the MIC in [1] was above 128 µM.

In [1], `CC(C)(C)c1ccc(-n2ncc3c2CCCC3NC(=O)c2ccno2)cc1` (stereo not given) displayed an MIC of 124 µM (≈ 45.2 µg/mL).

Take `Cc1nonc1C(=O)NC1CCCc2c1nnn2-c1ccc(C(C)(C)C)cc1` (stereo not given): in [1], inhibition of growth (MIC) required 7.7 µM (≈ 2.93 µg/mL).

Molecule `CC(C)(C)c1ccc(-n2ncc3c2CCCC3NC(=O)c2cnccn2)cc1` (stereo not given) gave an MIC in [1] of 57.7 µM (≈ 21.7 µg/mL).

Take `CSCC[C@H](N)C(=O)NC1CCCc2c1cnn2-c1ccc(C(C)(C)C)cc1` (stereo not given in full): inhibition of growth in data set [1] (MIC) required 4.8 µM (≈ 1.92 µg/mL).

For `Cc1nc2cc(C(=O)NC3CCCc4c3cnn4-c3ccc(OC(F)(F)F)cc3)ccc2s1` (stereo not given), in data set [1], the MIC was above 128 µM.

Turning to `Cc1cc(C)cc(-n2ncc3c(NC(=O)c4nonc4C)cccc32)c1`, in data set [1], inhibition of growth (MIC) required 117 µM (≈ 40.6 µg/mL).

As for `CSCCC(=O)NC1CCCc2c1cnn2-c1ccc(OC(F)(F)F)cc1` (stereo not given), the MIC in [1] was determined as 88.3 µM (≈ 35.3 µg/mL).

The molecule `Cc1nonc1C(=O)Nc1ccc(-n2ncc3c2CCCC3NC(=O)c2nonc2C)cc1` (stereo not given) displayed an MIC in [1] of 44.9 µM (≈ 20.1 µg/mL).

For the molecule `Cc1nonc1C(=O)NC1CCCc2c1cnn2-c1ccc(OC(F)(F)F)cc1` (stereo not given), the CLint scaled in data set [3] amounted to 54 mL/min/kg. The “Ratio IC50” value in data set [2] was above 67.4. Also, the highest concentration (Cmax) – broadly, the peak of the concentration-time curve – in data set [4] turned out to be 9.5 µM. The Tmax in [5] was determined as 30 min. The AUC in [6] turned out to be 53.5 µM·h. The CLhep predicted in data set [7] is 23 mL/min/kg. Moreover, the lowest concentration to inhibit growth in data set [1] (MIC) was 1.9 µM (≈ 0.774 µg/mL). Besides, in data set [8], the half-life came out at 102 min. Moreover, the pIC50 with Vero is below 3.89.

For the molecule `Cc1nonc1CNC1CCCc2c1cnn2-c1ccc(C(C)(C)C)cc1` (stereo not given), it took 38.6 µM (≈ 14.1 µg/mL) to inhibit growth in data set [1] (MIC).

Consider `CO[C@H]1/C=C/O[C@@]2(C)Oc3c(C)c(O)c4c(O)c(c(/C=N/N5CCN(C)CC5)c(O)c4c3C2=O)NC(=O)/C(C)=C\C=C\[C@H](C)[C@H](O)[C@@H](C)[C@@H](O)[C@@H](C)[C@H](OC(C)=O)[C@@H]1C` [RIFAMPIN], for which, in data set [2], the “Ratio IC50” value amounted to 2033. For the same molecule, in data set [1], the MIC was 0.06 µM (≈ 0.0494 µg/mL).

Regarding `Cc1nonc1C(=O)NC1CCCc2c1cnn2-c1cccc(C(F)(F)F)c1` (stereo not given), the MIC in data set [1] was 15.4 µM (≈ 6.03 µg/mL).

For `CC(C)(C)c1ccc(-n2ncc3c(NC(=O)c4ccc5c(c4)no[n+]5[O-])cccc32)cc1`, the “Ratio IC50” value in [2] is recorded as 4.5. In [1], this molecule yielded an MIC of 0.4 µM (≈ 0.171 µg/mL). In the data set with Vero, this molecule had a negative logarithm of the IC50 (pIC50) of 5.74.

`Cc1nonc1C(=O)NC1CCCc2c1cnn2-c1ccc(C(F)(F)F)cn1` (stereo not given): in data set [1], the MIC is above 128 µM.

`CC(C)(C)c1ccc(-n2ncc3c2CCCC3NC(=O)c2ncccc2O)cc1` (stereo not given) returned a minimal inhibitory concentration (MIC) in [1] of 26.9 µM (≈ 10.5 µg/mL).

In turn, `CC(C)(C)c1ccc(-n2ncc3c2CCCC3NC(=O)c2ccc3nonc3c2)cc1` (stereo not given) came in with an MIC in data set [1] above 128 µM.

With `Cc1cc(C)cc(-n2ncc3c(NC(=O)c4ccc5c(c4)no[n+]5[O-])cccc32)c1`, the “Ratio IC50” value in [2] is 23. Also, in data set [1], inhibition of growth (MIC) required 0.7 µM (≈ 0.28 µg/mL). The pIC50 in the data set with Vero was 4.79.

The molecule `Cc1nonc1C(=O)NC1CCCc2c1cnn2-c1ccc(NC(C)C)cc1` (stereo not given) displayed an MIC in [1] above 128 µM.

In the case of `Cc1nocc1C(=O)NC1CCCc2c1cnn2-c1ccc(OC(F)(F)F)cc1` (stereo not given), 48.9 µM (≈ 19.9 µg/mL) was the least that counted as inhibitory in data set [1] (MIC).

On to `Cc1cc(C)cc(-n2ncc3c2CCCC3NC(=O)c2nonc2C)c1` (stereo not given), for which the MIC in data set [1] was above 128 µM.

`Cc1nonc1C(=O)Nc1cccc2c1cnn2-c1ccc(C(C)(C)C)cc1`: the MIC in data set [1] is above 128 µM.

Take `Cc1nonc1C(=O)NC1CCCc2c1cnn2-c1ccc(C(F)(F)F)cc1` (stereo not given): in data set [2], the “Ratio IC50” value is listed as above 67.4. In addition, the lowest concentration to inhibit growth in data set [1] (MIC) was 1.9 µM (≈ 0.744 µg/mL). In addition, in the data set on Vero, the pIC50 is below 3.89.

The molecule `Cc1nonc1C(=O)NC1CCCc2c1cnn2-c1ccc(F)cc1` (stereo not given) had an MIC in data set [1] of 30.7 µM (≈ 10.5 µg/mL).

`Cc1nonc1C(=O)NC1CCCc2c1cnn2-c1ccc(Br)cc1` (stereo not given): the MIC in data set [1] is 64.6 µM (≈ 26 µg/mL).

Molecule `Cc1nonc1C(=O)NC1CCCc2c1cnn2-c1ccc(N)cc1` (stereo not given) had an MIC in data set [1] above 128 µM.

In turn, `Cc1cc(C)cc(-n2ncc3c2CCCC3NC(=O)c2ccc3nonc3c2)c1` (stereo not given) yielded an MIC in data set [1] above 128 µM.
